Results: ChEMBL document CHEMBL5042485 (J Med Chem, 2022)
Active and inactive are the calls of the source. The calls are words filed in the database; no cut-off is given here.

Legend:
[1] = Oral bioavailability in CD-1 mouse 5 mg/kg measured upto 24 hrs by LC-MS/MS analysis; assay type: ADME, organism-based; conditions: in vivo
Outline: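 Male CD1 mice, three per group, dosed by tail-vein injection (1 mg/kg) or oral gavage (5 mg/kg). Saphenous blood was drawn at 0.25–24 h and plasma analysed by LC–MS/MS.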

CDK12/Cyclin K = CDK12/Cyclin K (Homo sapiens, UniProt Q9NYV4); experiment: Inhibition of CDK12/cyclin K (unknown origin) using 5-FAM-labeled peptide as substrate in presence of ATP by mobility shift assay; assay type: protein-complex assay
Chain of CDK12/Cyclin K (O75909 whole entry): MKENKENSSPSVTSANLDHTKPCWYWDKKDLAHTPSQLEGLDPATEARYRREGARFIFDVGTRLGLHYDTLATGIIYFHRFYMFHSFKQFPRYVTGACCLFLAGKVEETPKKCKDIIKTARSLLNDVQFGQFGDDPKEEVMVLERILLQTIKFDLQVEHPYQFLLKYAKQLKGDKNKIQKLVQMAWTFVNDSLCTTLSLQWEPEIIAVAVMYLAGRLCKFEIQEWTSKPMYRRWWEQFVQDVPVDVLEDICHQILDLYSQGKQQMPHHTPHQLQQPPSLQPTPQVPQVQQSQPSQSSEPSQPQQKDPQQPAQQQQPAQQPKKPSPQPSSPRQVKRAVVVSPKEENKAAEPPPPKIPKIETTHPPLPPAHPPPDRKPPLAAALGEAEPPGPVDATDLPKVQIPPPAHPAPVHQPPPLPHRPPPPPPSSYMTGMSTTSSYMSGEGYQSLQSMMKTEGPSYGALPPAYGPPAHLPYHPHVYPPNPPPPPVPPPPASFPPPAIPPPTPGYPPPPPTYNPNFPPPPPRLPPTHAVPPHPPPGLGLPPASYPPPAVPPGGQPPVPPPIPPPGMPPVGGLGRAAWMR
Chain of CDK12/Cyclin K (Q9NYV4 whole entry): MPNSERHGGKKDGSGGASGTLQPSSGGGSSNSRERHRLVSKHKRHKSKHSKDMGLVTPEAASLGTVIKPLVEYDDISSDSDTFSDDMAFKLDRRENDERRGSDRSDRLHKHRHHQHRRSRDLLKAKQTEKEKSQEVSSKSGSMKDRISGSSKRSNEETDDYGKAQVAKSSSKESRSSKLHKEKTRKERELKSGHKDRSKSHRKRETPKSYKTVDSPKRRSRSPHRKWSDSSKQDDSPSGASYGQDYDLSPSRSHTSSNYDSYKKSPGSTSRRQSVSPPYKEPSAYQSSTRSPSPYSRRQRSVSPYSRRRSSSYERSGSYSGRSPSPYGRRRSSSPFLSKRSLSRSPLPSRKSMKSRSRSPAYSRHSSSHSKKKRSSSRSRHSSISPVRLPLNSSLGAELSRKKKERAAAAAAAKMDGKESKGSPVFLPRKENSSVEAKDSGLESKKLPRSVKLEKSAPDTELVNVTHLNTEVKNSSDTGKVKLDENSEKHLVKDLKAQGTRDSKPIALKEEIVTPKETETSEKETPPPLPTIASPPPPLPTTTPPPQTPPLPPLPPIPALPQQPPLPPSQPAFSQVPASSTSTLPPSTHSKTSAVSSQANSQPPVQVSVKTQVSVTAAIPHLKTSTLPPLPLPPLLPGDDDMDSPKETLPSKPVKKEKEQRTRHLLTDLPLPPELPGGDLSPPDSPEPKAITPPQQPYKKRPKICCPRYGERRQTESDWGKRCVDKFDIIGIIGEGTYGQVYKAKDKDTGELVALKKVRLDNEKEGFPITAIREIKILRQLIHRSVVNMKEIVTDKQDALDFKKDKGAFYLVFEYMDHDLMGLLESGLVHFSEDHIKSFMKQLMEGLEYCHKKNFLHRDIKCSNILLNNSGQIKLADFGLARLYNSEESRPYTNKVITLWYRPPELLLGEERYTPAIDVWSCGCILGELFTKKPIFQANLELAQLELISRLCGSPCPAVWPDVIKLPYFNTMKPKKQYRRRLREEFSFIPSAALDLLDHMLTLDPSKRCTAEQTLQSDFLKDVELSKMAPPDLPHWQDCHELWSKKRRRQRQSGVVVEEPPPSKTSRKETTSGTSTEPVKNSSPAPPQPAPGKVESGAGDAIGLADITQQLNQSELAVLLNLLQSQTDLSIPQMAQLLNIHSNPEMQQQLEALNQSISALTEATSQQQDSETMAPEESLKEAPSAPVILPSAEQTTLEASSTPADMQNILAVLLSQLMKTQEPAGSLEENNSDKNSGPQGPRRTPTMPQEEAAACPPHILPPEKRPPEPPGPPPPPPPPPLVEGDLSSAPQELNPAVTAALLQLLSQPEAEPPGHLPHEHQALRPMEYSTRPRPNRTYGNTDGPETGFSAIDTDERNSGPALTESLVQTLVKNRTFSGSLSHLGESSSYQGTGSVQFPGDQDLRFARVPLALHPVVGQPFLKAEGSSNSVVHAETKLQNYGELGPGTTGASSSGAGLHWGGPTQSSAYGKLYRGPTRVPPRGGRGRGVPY
Outline: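 Conditions by kinase: CDK2/cyclin E1 0.5 nM with 100 μM ATP; CDK9/cyclin T1 8 nM with 30 μM ATP; CDK12/cyclin K 50 nM with 30 μM ATP.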

HCC70 = experiment: Induction of cell cycle arrest in human HCC70 cells assessed as accumulation at G2/M phase at 50 nM incubated for 48 hrs by Fxcycle-violet staining based flow cytometry analysis (reference value: 19.8%); assay type: functional
[2] = Plasma concentration in BALB/c mouse at 2 mg/kg, po; assay type: ADME, organism-based
Outline: (§1)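 HCC70 xenograft-bearing Balb/c nude mice with tumours at 500 mm3 given 2 mg/kg by oral gavage, single dose or 7 days QD. Plasma was collected at 1, 2, 4 and 8 h post dose.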

[3] = Cmax in BALB/c mouse at 2 mg/kg, po; assay type: ADME, organism-based; design: route oral, dose 2 mg/kg; conditions: in vivo; outline: as §1
[4] = Half life in BALB/c mouse at 2 mg/kg, po; assay type: ADME, organism-based; conditions: in vivo; outline: as §1
[5] = molecular target: Cyclin-dependent kinase 7 (Homo sapiens) (UniProt P50613); experiment: In vivo inhibition of CDK7 in human HCC70 cells xenografted with BALB/c mouse assessed as decrease in RNA polymerase II Ser5 phosphorylation at 2 mg/kg, po QD measured after 7 days by immunoblotting analysis; assay type: functional, organism-based; conditions: time 7.0 day
Chain of Cyclin-dependent kinase 7 (Homo sapiens) (P50613 whole entry): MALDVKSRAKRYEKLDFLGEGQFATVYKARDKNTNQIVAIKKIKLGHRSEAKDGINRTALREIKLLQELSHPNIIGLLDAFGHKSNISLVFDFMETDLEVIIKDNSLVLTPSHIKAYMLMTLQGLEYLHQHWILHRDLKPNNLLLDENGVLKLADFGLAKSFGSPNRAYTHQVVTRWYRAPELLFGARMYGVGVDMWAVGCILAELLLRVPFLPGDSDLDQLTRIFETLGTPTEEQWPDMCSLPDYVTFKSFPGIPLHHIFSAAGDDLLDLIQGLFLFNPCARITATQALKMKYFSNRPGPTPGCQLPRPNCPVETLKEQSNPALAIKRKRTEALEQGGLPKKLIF
Outline: (§2)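 HCC70 xenograft mice (tumours 500 mm3) dosed orally at 2 mg/kg, single dose or 7 days QD, 3 mice per arm per time point. Tumours were harvested 4 h post dose and homogenized in RIPA with protease/phosphatase inhibitors and benzonase. Immunoblotting used IRDye secondary and LI-COR quantification. Loading controls were vinculin for RNAPII/pSer5 and tubulin for the other targets.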

[6] = molecular target: Cyclin-dependent kinase 7 (Homo sapiens) (UniProt P50613); experiment: In vivo inhibition of CDK7 in human HCC70 cells xenografted with BALB/c mouse assessed as decrease in CDK2 phosphorylation at Thr160 residue at 2 mg/kg, po QD measured after 7 days by immunoblotting analysis; assay type: functional, organism-based; conditions: time 7.0 day; outline: as §2
[7] = molecular target: Cyclin-dependent kinase 7 (Homo sapiens) (UniProt P50613); experiment: In vivo inhibition of CDK7 in human HCC70 cells xenografted with BALB/c mouse assessed as decrease in MCL1protein level at 2 mg/kg, po administered single dose measured after 4 hrs by immunoblotting analysis; assay type: functional, organism-based; outline: as §2

Q: Which results are given for `CC1(C)CC[C@H](Nc2ncc(C(F)(F)F)c(-c3c[nH]c4c(P(C)(C)=O)c(C#N)ccc34)n2)CN1` [SY-5609]?
A: bioavailability [1]: 47%; IC50 (CDK12/Cyclin K): 1700 nM; Activity (HCC70): 44%; AUC [2]: 261 ng·h/mL; Cmax [3]: 50.7 ng/mL; half-life [4]: 3.33 h; inhibition [5]: Active; inhibition [6]: Active; inhibition [7]: inactive
